Assay outcomes from PubChem.
Sampled rows, rich in hits. Any-hit rate of the full collection: about 1.6%.
proCasp7 act – activates human procaspase-7, counter-screen for procaspase-3 activators. P55210. recombinant procaspase-7, Ac-DEVD-pNA absorbance 405 nm; D23A/D198A/D206A triple mutant, cannot self-cleave; scale: DMSO 0, 5 µM enzyme 100. activation, % at 8.5 µM. 330,000 tested, 0.093% active. AID 463210;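 active means percent activation above the screen-wide mean plus 3 SD, cut at about 25% in these data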
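Test system: Procaspase-7 triple mutant (PC-7 D3A). Also added: Ac-DEVD-pNA substrate, 400 µM as added. Schedule: 1 h enzyme–compound preincubation and 2 h substrate reaction, both 25 °C. Signal: p-Nitroaniline absorbance at 405 nm, read at 0 and 120 min. Control set: low DMSO alone, high DMSO plus 5 µM PC-7.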
sPLA2-III inh – Inhibits HGIII-sPLA2 liposome hydrolysis, primary screen; Q9NZ20; 370,000 tested, 0.56% active; inhibition, % at 12.2 µM; QFRET BODIPY PC-A2 liposome hydrolysis, fluorescence;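 active means inhibition above mean plus 3 SD of compounds lying within the high and low control bounds, cut at about 19% in these data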
PLCb3 inh – inhibitors of human phospholipase C beta3 | Purified PLC-beta3, fluorogenic substrate, fluorescence | 370,000 tested, 0.18% active | AID 720704 | Q01970 | inhibition, % at 12.2 µM
proCasp3 act – activators of human procaspase-3; AID 463141; activation, % at 8.5 µM; 330,000 tested, 0.11% active; recombinant procaspase-3 D3A, Ac-DEVD-pNA absorbance 405 nm; P42574;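 active means activation above the mean of all tested compounds plus 3 SD, cut at about 21% in these data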
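Compound: 8.5 µM single point, 0.8% DMSO / Material: Autoprocessing-dead procaspase-3 D3A mutant enzyme / Timing: 1 h preincubation plus 2 h reaction at 25 °C / Medium: Zinc-free HEPES/NaCl buffer with 0.01% Triton X-100 at pH 7.4 / Technique: 405 nm absorbance of p-nitroaniline, reads at 0 and 120 min / Repeats: one well per compound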
PLC-gamma1 inh – blocks human PLC-gamma1 enzyme activity. AID 720700. purified PLC-gamma1, fluorogenic substrate, fluorescence. inhibition, % at 12.2 µM. 370,000 tested, 0.84% active. P19174; in the data active means inhibition above about 9.5%
PLCg1 ctr – PLC-gamma1 inhibition, counter-screen for PLC-beta3 hits | shares compounds with PLC-gamma1 inh | purified PLC-gamma1, fluorogenic substrate, fluorescence | inhibition, % at 12.3 µM | 3,300 tested, 3.1% active | AID 743258; in the data active means inhibition above about 9.5%
PLCbeta3 conf – confirmation of human PLC-beta3 inhibitors; inhibition, % at 12.3 µM; shares compounds with PLC-gamma1 inh; purified PLC-beta3, fluorogenic substrate fluorescence; AID 743261; 3,300 tested, 1% active
Each line names hits and unclear results; the compound was inactive in the other large screens (follow-up assays come after a bar, where shown). Unless noted, no stated cut-off is given here; in the data, active means inhibition above about 11%; inactive means the rest.

CCc1ccc(OCc2n[nH]c(=S)n2Cc2ccccc2)cc1	none
COc1ccc(-c2nnc(SCC(=O)N/N=C/c3ccccc3C(=O)O)n2-c2ccccc2)cc1	PLC-gamma1 inh 14 | PLCg1 ctr inactive | PLCbeta3 conf inactive
CCCNC(=O)C1(C)CCN(C(=O)c2ccccc2OC)C1 (stereo unspecified)	none (no result: proCasp7 act, proCasp3 act)
Cc1cc(C)cc(NC(=O)Cc2ccc(NC3=NC4CS(=O)(=O)CC4S3)cc2)c1 (stereo unspecified)	none
O=C(O)/C=C\C(=O)Nc1ccc(Oc2ccccc2)cc1	none
O=C(c1ccccc1)N1CCN(c2ccc([N+](=O)[O-])c(NCc3cccnc3)c2)CC1	PLC-gamma1 inh 9.7 | PLCg1 ctr inactive | PLCbeta3 conf inactive
CCOc1ccc(-c2cc(N)n(S(=O)(=O)c3ccc(OC)c(OC)c3)n2)cc1	PLCb3 inh 10.8 | PLCg1 ctr inactive | PLCbeta3 conf inactive
O=S(=O)(CCNCc1cccs1)c1ccc(Cl)cc1	none
COc1ccc([C@H]2CC(=O)C=C(c3ccc(F)cc3OCc3ccccc3)C2)cc1OC	none
O=C(NCCc1ccccn1)c1cccc(S(=O)(=O)N2CCCCCC2)c1	PLCb3 inh 14, PLC-gamma1 inh 15 | PLCg1 ctr inactive | PLCbeta3 conf inactive
COc1ccc(CCN(C)C(=O)CN2C(=O)NC3(CCCc4ccccc43)C2=O)cc1OC (stereo unspecified)	PLC-gamma1 inh 12 | PLCg1 ctr inactive | PLCbeta3 conf inactive
CCSc1nnc(NC(=O)c2cc(C)oc2C)s1	PLC-gamma1 inh 11 | PLCg1 ctr inactive | PLCbeta3 conf inactive
O=C1c2ccccc2C(c2nnnn2-c2ccc3c(c2)OCCO3)N1CCc1ccccc1F (stereo unspecified)	none (no result: proCasp7 act, proCasp3 act)
Cc1occc1-c1nnc(SC(C)C(=O)Nc2ccccc2F)o1 (stereo unspecified)	none (no result: proCasp7 act, proCasp3 act)
O=C(/C=C(/c1ccc(Cl)cc1)n1cncn1)c1ccccc1	PLCb3 inh 11 | PLCg1 ctr inactive | PLCbeta3 conf inactive
Cc1cnn(-c2ccccc2)c1NC(=O)COCc1ccccc1	none (no result: proCasp7 act, proCasp3 act)
Cc1ccc(-c2nnc(SCC(=O)N/N=C/c3ccccc3C(=O)O)n2-c2ccc(C)cc2)cc1	none
CCOC(=O)N1CCN(C(=O)CC(C)S(=O)(=O)c2cc3c(cc2C)NC(=O)CO3)CC1 (stereo unspecified)	none
CC(=O)NCC1COc2ccccc2O1 (stereo unspecified)	none
Cc1ccc(C(C(=O)NC2CCCCC2)N(CC2CCCO2)C(=O)CNC(=O)c2ccco2)cc1 (stereo unspecified)	PLC-gamma1 inh 10.0 | PLCg1 ctr inactive | PLCbeta3 conf inactive
C[C@H]1CN([C@@H](C)CO)C(=O)CCCn2nncc2CO[C@H]1CN(C)C(=O)c1cc(-c2ccccc2)on1	none (no result: proCasp7 act, proCasp3 act)
O=C(c1cc(Cl)cc(Cl)c1)N1CC[C@H]2[C@H](CCCN2Cc2ccc(F)cc2)C1	none (no result: proCasp7 act, proCasp3 act)
CCNC(=S)NCCN1CCOCC1	PLCb3 inh 12 | PLCg1 ctr inactive | PLCbeta3 conf inactive
Cc1ccc(C)c(OCCCNCc2ccccc2)c1	PLC-gamma1 inh 15.3 | PLCg1 ctr inactive | PLCbeta3 conf inactive
Cc1cc(N)n(-c2ncnc3scc(-c4ccc(Cl)cc4)c23)n1	none
COc1ccc(/C=N/Nc2nnc(Cc3ccc(OC)c(OC)c3)c(=O)[nH]2)cc1OC	PLCb3 inh 10.8 | PLCg1 ctr inactive | PLCbeta3 conf inactive
CCCOc1ccc(C(C)=O)cc1CC(C(N)=O)C(N)=O	none
C=CCC[C@@H](Cc1ccc(F)cc1)C(=O)OC[C@@H](NC(=O)[C@H](CC=C)CC(=O)N(CCO)Cc1ccccc1)c1ccccc1	none
O=S(=O)(Cc1ccc(Cl)cc1)C1CCCCC1O (stereo unspecified)	PLC-gamma1 inh 11 | PLCg1 ctr inactive | PLCbeta3 conf inactive
COc1ccccc1N1CCN(C(c2ccccc2Cl)c2nnnn2C(C)(C)C)CC1 (stereo unspecified)	none (no result: sPLA2-III inh, PLCb3 inh, PLC-gamma1 inh)
CCN(CC)C1CCN(C(=O)c2cc(COc3ccccc3SC)on2)C1 (stereo unspecified)	PLC-gamma1 inh 10 | PLCg1 ctr inactive | PLCbeta3 conf inactive
CC(C)NC(=O)C1(C)CCN1C(=O)c1ccccc1 (stereo unspecified)	none (no result: proCasp7 act, proCasp3 act)
COCCCNC(=O)C[C@H]1C[C@@]2(C(=O)OC)C(=C[C@H](C(C)C)O[C@@H]2C2CC2)N(Cc2ccc(Cl)cc2Cl)C1=O	PLC-gamma1 inh 10 (no result: proCasp7 act, proCasp3 act) | PLCg1 ctr inactive | PLCbeta3 conf inactive
Cc1c(C(=O)N/N=C/c2cccs2)nnn1-c1nonc1N	PLC-gamma1 inh 11.5 | PLCg1 ctr inactive | PLCbeta3 conf inactive
COc1ccc(-c2nn(-c3ccccc3)cc2C2CC(c3cccs3)=NN2C(=O)CCC(=O)O)cc1 (stereo unspecified)	none
O=C(Nc1nc(=O)n(C(=O)c2cccc(C(F)(F)F)c2)s1)c1ccccc1	none
Cc1ccc(NC(=O)CSc2n[nH]c(-c3ccco3)n2)cc1	none
O=C1NC[C@H](CCCCN2C[C@H](Cc3ccccc3)N(CCC3CCCCC3)C(=O)C2=O)N(CCc2ccccc2)C1=O	none (no result: proCasp7 act, proCasp3 act)
COc1ccc(C(=O)Nn2c(SCc3cccc([N+](=O)[O-])c3)nc3ccccc3c2=O)cc1	none
CC1=C(C(=O)OC(C)C)C(c2cccc([N+](=O)[O-])c2)n2c(cc(=O)[nH]c2=S)N1 (stereo unspecified)	PLC-gamma1 inh 9.7 | PLCg1 ctr inactive | PLCbeta3 conf inactive
C[C@H](CO)N1C[C@H](C)[C@@H](CN(C)S(=O)(=O)c2cccc(F)c2)Oc2ncc(Br)cc2C1=O	none (no result: proCasp7 act, proCasp3 act)
O=C1CCN(Cc2ccc(O)cc2)CCN1[C@H](CO)c1ccccc1	PLC-gamma1 inh 9.7 | PLCg1 ctr inactive | PLCbeta3 conf inactive
O=C(O)CC1=C(c2ccc(F)cc2)CCC1=O	PLCb3 inh 13.6 | PLCg1 ctr inactive | PLCbeta3 conf inactive
CC(C)CC1NC(=O)c2cccnc2-n2c1nc1cc(F)ccc1c2=O (stereo unspecified)	none (no result: proCasp7 act, proCasp3 act)
COc1ccc(NC2CCCN(Cc3cccc4cnccc34)C2)cc1OC (stereo unspecified)	none
CCCCOc1cccc(C(=O)Nc2ccc(N3CCN(CC)CC3)cc2)c1	PLCb3 inh 10.8 | PLCg1 ctr inactive | PLCbeta3 conf inactive
COc1ccc(Cc2nnc(SCC(=O)Nc3ccc(N4CCOCC4)cc3)n2C)cc1	none
COc1cccc(C(=O)NCCN2CCN(c3ccc(Cl)cc3)CC2)c1	PLC-gamma1 inh 9.9 | PLCg1 ctr inactive | PLCbeta3 conf inactive
O=C(NC(=S)Nc1cccc(Cl)c1N1CCOCC1)c1cccs1	PLC-gamma1 inh 9.9 | PLCg1 ctr inactive | PLCbeta3 conf inactive
